Assay results as given in ChEMBL document CHEMBL3997782, “Methoxylated 2'-hydroxychalcones as antiparasitic hit compounds” (Eur J Med Chem, 2017).

Legend:
[1] = Selectivity index, ratio of CC50 for human THP1 cells to EC50 for anti-parasitic activity against bloodstream form of Trypanosoma brucei brucei Lister 427; format: toxicity; conditions: THP-1 cells, read-out: Ratio CC50/EC50
Summary of the method: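 SI = CC50 in PMA-differentiated THP-1 macrophages (MTT) divided by the antiparasitic EC50.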

[2] = test system: Trypanosoma brucei brucei; experiment: Anti-parasitic activity against bloodstream form of Trypanosoma brucei brucei Lister 427 after 72 hrs by resazurin-based assay; format: functional; conditions: Lister 427, 72 h
Summary of the method: (§1)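 Bloodstream-form T. brucei, modified resazurin-based viability assay. EC50 is the arithmetic mean of at least two independent determinations, each run in triplicate.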

[3] = Lipophilicity, log P of the compound; format: physicochemical; conditions: octanol/water
[4] = Cytotoxicity against human THP1 cells by MTT assay; format: cell-based; conditions: THP-1 cells
Summary of the method: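 THP-1 cells differentiated to macrophages with PMA, viability read by colorimetric MTT. CC50 and NOAEL are the arithmetic mean of at least two independent determinations, each run in triplicate.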

Aurora kinase B = Aurora kinase B (Homo sapiens, UniProt Q96GD4); experiment: Inhibition of N-terminal-GST-tagged recombinant full length human Aurora B expressed in baculovirus infected Sf9 cells at 10 uM using native Swine Myelin Basic Protein as substrate measured after 60 mins by ADP-Glo assay relative to control; conditions: probe native Swine Myelin Basic Protein
Summary of the method: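 Aurora B kinase activity measured by ADP-Glo, which detects ADP formed through a coupled luciferase luminescence read-out.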

CYP3A4 = CYP3A4 (Homo sapiens, UniProt P08684); experiment: Inhibition of human CYP3A4 expressed in baculovirus-infected insect cells at 10 uM using Luciferin-PFBE as substrate in presence of NADPH by P450-Glo luminescence assay relative to control; format: ADME; conditions: probe Luciferin-PFBE
CYP1A2 = molecular target: T1, CYP1A2 (Homo sapiens, UniProt P05177); experiment: Inhibition of human CYP1A2 expressed in baculovirus-infected insect cells at 10 uM using Luciferin-1A2 as substrate in presence of NADPH by P450-Glo luminescence assay relative to control; format: ADME; conditions: probe Luciferin-1A2
T1 sequence (P05177 whole entry): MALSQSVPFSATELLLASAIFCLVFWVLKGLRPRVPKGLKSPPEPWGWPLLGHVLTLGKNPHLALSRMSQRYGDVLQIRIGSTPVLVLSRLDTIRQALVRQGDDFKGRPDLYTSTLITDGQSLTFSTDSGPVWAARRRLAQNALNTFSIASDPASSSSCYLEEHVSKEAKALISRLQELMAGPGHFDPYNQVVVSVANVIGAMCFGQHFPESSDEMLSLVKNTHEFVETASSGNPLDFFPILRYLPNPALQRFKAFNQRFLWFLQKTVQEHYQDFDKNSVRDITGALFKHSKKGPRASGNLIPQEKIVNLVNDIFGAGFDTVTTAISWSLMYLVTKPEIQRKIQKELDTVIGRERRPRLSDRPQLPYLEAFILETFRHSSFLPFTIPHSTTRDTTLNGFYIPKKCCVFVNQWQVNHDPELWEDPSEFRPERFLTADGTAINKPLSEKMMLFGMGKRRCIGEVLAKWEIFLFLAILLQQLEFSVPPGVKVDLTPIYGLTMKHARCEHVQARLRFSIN
Summary of the method: (§2)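 CYP enzymes as microsomal preparations from baculovirus-infected insect cells, run on the P450-Glo luminogenic substrate platform. A fall in light output indicates inhibition.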

Trypanosoma cruzi [5] = experiment: Anti-parasitic activity against Trypanosoma cruzi Y promastigotes infected in HG39 cells at 10 uM by qPCR analysis relative to control; format: functional, cell-based; conditions: in the assay text read “trypomastigotes” for “promastigotes”
Summary of the method: (§3)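 Confluent HG39 cells (3 x 10^6 per well) infected at a 1:1 ratio with blood-derived T. cruzi Y strain trypomastigotes. Growth inhibition was read as parasite gDNA by TaqMan probe-based quantitative real-time PCR.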

[6] = Cytotoxicity against human A549 cells assessed as cell growth at 10 uM by Cell titer-Glo assay relative to control; format: cell-based; conditions: read-out: Activity
Summary of the method: (§4)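 A549 and WI-38 cells grown in DMEM with 10% v/v FCS, streptomycin 100 µg/ml and penicillin G 100 U/ml. Cell number read as cellular ATP by CellTiter-Glo luminescence. Growth 60–100% scored non-cytotoxic, 0–60% cytostatic, below 0 cytotoxic.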

CYP2C19 = CYP2C19 (Homo sapiens, UniProt P33261); experiment: Inhibition of human CYP2C19 expressed in baculovirus-infected insect cells at 10 uM using Luciferin-H EGE as substrate in presence of NADPH by P450-Glo luminescence assay relative to control; format: ADME; conditions: probe Luciferin-H EGE; summary of the method: as §2
hERG (KCNH2) = hERG (KCNH2) (Homo sapiens, UniProt Q12809); experiment: Inhibition of human ERG at 10 uM by Tracer Red dye based fluorescence polarization assay relative to control; conditions: probe Tracer Red dye
CYP2C9 = CYP2C9 (Homo sapiens, UniProt P11712); experiment: Inhibition of human CYP2C9 expressed in baculovirus-infected insect cells at 10 uM using Luciferin-H as substrate in presence of NADPH by P450-Glo luminescence assay relative to control; conditions: probe Luciferin-H
CYP2D6 = CYP2D6 (Homo sapiens, UniProt P10635); experiment: Inhibition of human CYP2D6 expressed in baculovirus-infected insect cells at 10 uM using Luciferin-ME EGE as substrate in presence of NADPH by P450-Glo luminescence assay relative to control; format: ADME; conditions: probe Luciferin-ME EGE; summary of the method: as §2
[7] = Cytotoxicity against human […] cells assessed as cell growth at 10 uM by Cell titer-Glo assay relative to control; format: cell-based; conditions: WI-38 cells, read-out: Activity; summary of the method: as §4
[8] = test system: Trypanosoma brucei brucei; experiment: Anti-parasitic activity against bloodstream form of Trypanosoma brucei brucei Lister 427 at 10 uM after 72 hrs by resazurin-based assay relative to control; format: functional; conditions: Lister 427, 72 h; summary of the method: as §1
786-0 = experiment: Mitochondrial toxicity in human 786-O cells at 10 uM by mitotracker red chloromethyl-Xrosamine staining based-uptake method relative to control; format: cell-based; conditions: 786-0, 10 µM
Summary of the method: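 786-O renal carcinoma cells kept in RPMI-1640 with 2 mM glutamine, 10% v/v FCS, streptomycin 100 µg/ml and penicillin G 100 U/ml. Mitochondrial toxicity monitored by MitoTracker Red CMXRos uptake with high-content imaging.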

Leishmania infantum = experiment: Anti-parasitic activity against Leishmania infantum amastigotes infected in human THP1 cells at 50 uM after 5 days by Giemsa staining based assay relative to control; format: functional, cell-based; conditions: THP-1, 120 h
Summary of the method: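 Intracellular L. infantum amastigotes in host cells, imaged by high-content automated imaging. Host cell number, infected cells and parasites per infected cell were counted. Infection Ratio = infected cells / total cells.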

Trypanosoma cruzi [9] = experiment: Anti-parasitic activity against Trypanosoma cruzi Y promastigotes infected in HG39 cells by qPCR analysis; format: functional, cell-based; conditions: in the assay text read “trypomastigotes” for “promastigotes”; summary of the method: as §3

Aurora kinase B, sequence (Q96GD4 whole entry): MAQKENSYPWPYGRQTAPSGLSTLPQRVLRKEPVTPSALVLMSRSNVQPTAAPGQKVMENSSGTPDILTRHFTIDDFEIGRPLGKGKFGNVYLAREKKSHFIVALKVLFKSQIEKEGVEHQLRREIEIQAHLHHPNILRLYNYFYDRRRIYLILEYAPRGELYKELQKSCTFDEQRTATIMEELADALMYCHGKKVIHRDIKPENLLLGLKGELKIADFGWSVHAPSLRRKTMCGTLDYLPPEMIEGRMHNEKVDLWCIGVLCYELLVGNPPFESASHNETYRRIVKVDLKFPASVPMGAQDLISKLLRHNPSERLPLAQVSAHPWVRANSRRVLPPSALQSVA
CYP3A4, sequence (P08684 whole entry): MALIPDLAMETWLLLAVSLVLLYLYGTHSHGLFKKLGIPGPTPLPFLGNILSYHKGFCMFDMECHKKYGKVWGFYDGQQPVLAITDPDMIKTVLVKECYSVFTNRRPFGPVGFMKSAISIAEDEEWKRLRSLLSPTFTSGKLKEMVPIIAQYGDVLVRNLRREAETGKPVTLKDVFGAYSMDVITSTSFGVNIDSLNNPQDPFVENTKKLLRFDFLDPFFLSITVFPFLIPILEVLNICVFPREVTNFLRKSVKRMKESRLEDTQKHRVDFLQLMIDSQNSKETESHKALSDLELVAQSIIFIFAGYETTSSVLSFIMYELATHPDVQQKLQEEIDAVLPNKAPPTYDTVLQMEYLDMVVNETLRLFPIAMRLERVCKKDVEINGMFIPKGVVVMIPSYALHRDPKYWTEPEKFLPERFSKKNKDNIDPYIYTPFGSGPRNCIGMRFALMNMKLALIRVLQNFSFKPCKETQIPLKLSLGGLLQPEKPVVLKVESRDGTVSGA
CYP2D6, sequence (P10635 whole entry): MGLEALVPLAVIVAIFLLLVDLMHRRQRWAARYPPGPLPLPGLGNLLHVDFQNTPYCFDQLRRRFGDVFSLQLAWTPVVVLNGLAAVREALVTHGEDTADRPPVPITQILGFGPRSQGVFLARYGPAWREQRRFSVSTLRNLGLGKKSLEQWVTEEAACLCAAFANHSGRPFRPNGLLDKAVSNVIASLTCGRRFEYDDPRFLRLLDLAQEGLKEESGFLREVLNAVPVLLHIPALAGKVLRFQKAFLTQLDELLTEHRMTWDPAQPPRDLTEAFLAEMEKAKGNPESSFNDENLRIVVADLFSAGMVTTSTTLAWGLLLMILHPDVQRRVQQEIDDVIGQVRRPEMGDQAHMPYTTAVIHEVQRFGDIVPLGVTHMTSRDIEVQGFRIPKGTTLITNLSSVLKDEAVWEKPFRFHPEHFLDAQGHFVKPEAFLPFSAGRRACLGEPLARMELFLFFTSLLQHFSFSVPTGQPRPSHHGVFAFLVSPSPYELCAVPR
hERG (KCNH2), sequence (Q12809 whole entry): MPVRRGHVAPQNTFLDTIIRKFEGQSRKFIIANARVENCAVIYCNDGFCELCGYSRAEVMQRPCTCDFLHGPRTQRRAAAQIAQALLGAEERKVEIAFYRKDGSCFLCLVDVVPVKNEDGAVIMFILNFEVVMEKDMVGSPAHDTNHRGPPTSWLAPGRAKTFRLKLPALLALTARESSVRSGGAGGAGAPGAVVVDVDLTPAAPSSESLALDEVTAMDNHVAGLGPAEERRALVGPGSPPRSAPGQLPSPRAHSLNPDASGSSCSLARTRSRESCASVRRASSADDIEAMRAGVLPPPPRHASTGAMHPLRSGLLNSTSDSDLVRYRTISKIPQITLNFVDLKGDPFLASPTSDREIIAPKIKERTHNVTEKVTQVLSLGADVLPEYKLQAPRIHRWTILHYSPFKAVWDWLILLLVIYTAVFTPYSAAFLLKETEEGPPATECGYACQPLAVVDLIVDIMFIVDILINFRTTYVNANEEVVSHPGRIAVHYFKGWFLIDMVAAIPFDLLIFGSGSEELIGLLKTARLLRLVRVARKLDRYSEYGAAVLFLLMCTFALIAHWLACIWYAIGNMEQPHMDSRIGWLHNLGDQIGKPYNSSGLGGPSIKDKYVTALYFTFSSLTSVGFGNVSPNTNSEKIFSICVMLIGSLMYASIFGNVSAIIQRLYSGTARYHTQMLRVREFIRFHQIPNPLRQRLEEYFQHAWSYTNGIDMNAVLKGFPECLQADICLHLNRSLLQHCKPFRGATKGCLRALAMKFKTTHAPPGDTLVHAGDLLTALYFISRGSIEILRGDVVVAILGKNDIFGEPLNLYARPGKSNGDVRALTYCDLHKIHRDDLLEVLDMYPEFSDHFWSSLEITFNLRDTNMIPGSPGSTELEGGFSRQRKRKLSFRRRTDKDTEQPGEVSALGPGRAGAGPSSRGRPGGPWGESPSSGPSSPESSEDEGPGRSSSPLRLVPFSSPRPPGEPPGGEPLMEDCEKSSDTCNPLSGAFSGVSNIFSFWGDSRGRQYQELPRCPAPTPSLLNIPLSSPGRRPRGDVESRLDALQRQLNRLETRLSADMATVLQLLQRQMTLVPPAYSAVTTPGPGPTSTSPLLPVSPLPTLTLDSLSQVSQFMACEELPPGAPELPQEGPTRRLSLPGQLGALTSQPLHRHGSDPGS
CYP2C9, sequence (P11712 whole entry): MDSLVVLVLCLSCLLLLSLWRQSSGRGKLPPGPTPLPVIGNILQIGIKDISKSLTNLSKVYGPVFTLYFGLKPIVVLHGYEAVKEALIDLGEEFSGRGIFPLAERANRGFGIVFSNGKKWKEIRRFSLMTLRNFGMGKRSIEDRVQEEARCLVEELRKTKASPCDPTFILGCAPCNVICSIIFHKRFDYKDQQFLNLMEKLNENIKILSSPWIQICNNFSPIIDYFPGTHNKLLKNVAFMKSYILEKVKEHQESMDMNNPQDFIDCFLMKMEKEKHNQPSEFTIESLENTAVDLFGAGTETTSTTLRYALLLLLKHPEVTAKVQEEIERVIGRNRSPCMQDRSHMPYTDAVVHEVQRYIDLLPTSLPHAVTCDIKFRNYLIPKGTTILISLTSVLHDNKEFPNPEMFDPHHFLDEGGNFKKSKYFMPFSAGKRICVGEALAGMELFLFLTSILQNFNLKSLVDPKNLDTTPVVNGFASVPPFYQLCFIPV
CYP2C19, sequence (P33261 whole entry): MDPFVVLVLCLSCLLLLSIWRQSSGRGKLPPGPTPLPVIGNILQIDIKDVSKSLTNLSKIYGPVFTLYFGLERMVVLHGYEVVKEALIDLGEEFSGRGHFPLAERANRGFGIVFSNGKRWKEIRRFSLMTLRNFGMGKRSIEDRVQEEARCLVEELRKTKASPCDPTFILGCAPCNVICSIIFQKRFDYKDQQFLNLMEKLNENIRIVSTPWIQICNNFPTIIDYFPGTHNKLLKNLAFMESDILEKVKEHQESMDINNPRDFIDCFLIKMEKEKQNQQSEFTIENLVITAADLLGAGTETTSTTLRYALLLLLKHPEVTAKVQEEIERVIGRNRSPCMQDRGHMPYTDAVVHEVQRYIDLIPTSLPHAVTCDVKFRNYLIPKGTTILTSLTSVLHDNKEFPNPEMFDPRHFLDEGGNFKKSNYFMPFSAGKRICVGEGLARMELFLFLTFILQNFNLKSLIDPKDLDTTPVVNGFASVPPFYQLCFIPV

| Structure (SMILES) | selectivity ratio [1] | EC50 [2] [nM] | logP [3] | CC50 [4] [nM] | inhibition at 1 h, 10 µM (Aurora kinase B) [%] | inhibition at 10 µM (CYP3A4) [%] | inhibition at 10 µM (CYP1A2) [%] | inhibition at 10 µM (Trypanosoma cruzi [5]) [%] | viability at 10 µM [6] [%] | inhibition at 10 µM (CYP2C19) [%] | inhibition at 10 µM (hERG (KCNH2)) [%] | inhibition at 10 µM (CYP2C9) [%] | inhibition at 10 µM (CYP2D6) [%] | viability at 10 µM [7] [%] | inhibition at 10 µM [8] [%] | Activity (786-0) [%] | inhibition at 50 µM (Leishmania infantum) [%] | EC50 (Trypanosoma cruzi [9]) [nM] | EC50 (Trypanosoma cruzi [5]) [nM] | EC50 (Leishmania infantum) [nM] |
| --- | --- | --- | --- | --- | --- | --- | --- | --- | --- | --- | --- | --- | --- | --- | --- | --- | --- | --- | --- | --- |
| COc1ccc(-c2oc3cc(OC)ccc3c(=O)c2O)cc1 | 9 | 1100 | – | – | – | – | – | – | – | – | – | – | – | – | – | – | – | – | – | – |
| COc1ccc(/C=C/C(=O)c2cc(OC)ccc2O)cc1 | – | – | 3.87 | > 100000 | 107 | 6.2 | 85.2 | 9 | 91.3 | 47.3 | 42.1 | 25.8 | 79.6 | 15.8 | 9 | 15.8 | – | – | – | – |
| COc1ccc2c(=O)c(O)c(-c3ccc(OC)c(OC)c3)oc2c1 | 8 | 2990 | – | – | – | – | – | – | – | – | – | – | – | – | – | – | – | – | – | – |
| COc1cccc(-c2oc3ccc(OC)cc3c(=O)c2O)c1 | 10 | 1430 | – | – | – | – | – | – | – | – | – | – | – | – | – | – | – | – | – | – |
| COc1ccc2oc(-c3ccc(OC)c(OC)c3)c(O)c(=O)c2c1 | 5 | 2020 | – | – | – | – | – | – | – | – | – | – | – | – | – | – | – | – | – | – |
| COc1ccc(C(=O)/C=C/c2ccc(OC)c(OC)c2)c(O)c1 | – | – | 3.53 | > 100000 | -10.4 | 2.4 | 36.2 | 48 | 98.8 | 50 | 3.5 | 10.7 | 92.7 | 128 | 10 | -5.8 | 10 | < 10000 | – | – |
| COc1cccc(-c2oc3cc(OC)ccc3c(=O)c2O)c1 | 8 | 1140 | – | – | – | – | – | – | – | – | – | – | – | – | – | – | – | – | – | – |
| COc1cccc(/C=C/C(=O)c2ccc(OC)cc2O)c1 | ≥ 7 | 3400 | 3.86 | > 25000 | -10.6 | -8.3 | 75.4 | 74 | 110 | 63.5 | 13.6 | 47.4 | 58 | 63 | 100 | -2.9 | 21 | < 10000 | – | – |
| COc1ccc(C(=O)/C=C/c2c(OC)cccc2OC)c(O)c1 | ≥ 29 | 3400 | 3.51 | > 100000 | 92.1 | 11.8 | 52.8 | 0 | 48.2 | 74.9 | 18.8 | -25.6 | 17.1 | 0.1 | 98 | 0 | – | – | – | – |
| CC1CS(=O)(=O)CCN1/N=C/c1ccc([N+](=O)[O-])o1 (stereo not drawn) [NIFURTIMOX] | – | – | – | – | – | – | – | – | – | – | – | – | – | – | – | – | – | – | 2200 | – |
| COc1ccc(O)c(C(=O)/C=C/c2c(OC)cccc2OC)c1 | ≥ 12 | 2100 | 3.52 | > 25000 | 104 | 15.3 | 41.7 | 52 | 103 | 61.1 | -7.1 | 36.9 | 11.7 | 14.6 | 86 | 14.6 | – | < 10000 | – | – |
| COc1ccc(-c2oc3ccc(OC)cc3c(=O)c2O)cc1 | 1 | 20100 | – | – | – | – | – | – | – | – | – | – | – | – | – | – | – | – | – | – |
| COc1ccc(/C=C/C(=O)c2ccc(OC)cc2O)cc1 | – | – | 3.88 | > 100000 | 107 | 5 | 39.6 | 47 | 102 | 34.2 | 2.7 | 21.7 | 47.7 | 14.2 | 18 | 14.2 | – | – | – | – |
| C=CC(C)(C)c1cc(/C=C/C(=O)c2ccc(O)cc2)c(OC)cc1O [LICOAGROCHACONE A] | – | – | 4.74 | – | – | – | – | – | – | – | – | – | – | – | – | – | – | – | – | – |
| CCCCCCCCCCCCCCCCOP(=O)([O-])OCC[N+](C)(C)C [MILTEFOSINE] | – | – | – | – | – | – | – | – | – | – | – | – | – | – | – | – | – | – | – | 2650 |
| COc1cccc(-c2oc3ccccc3c(=O)c2O)c1 | 4 | 2320 | – | – | – | – | – | – | – | – | – | – | – | – | – | – | – | – | – | – |
| COc1ccc2c(=O)c(O)c(-c3cc(OC)c(OC)c(OC)c3)oc2c1 | 17 | 1170 | – | – | – | – | – | – | – | – | – | – | – | – | – | – | – | – | – | – |
| COc1cccc(/C=C/C(=O)c2ccccc2O)c1 | ≥ 19 | 1300 | 3.94 | > 25000 | -6.6 | -1.4 | 85.6 | 46 | 105 | 76.2 | 11.3 | 17.1 | -8.4 | 118 | 100 | 6.2 | 11 | – | – | – |
| COc1cccc(/C=C/C(=O)c2cc(OC)ccc2O)c1 | ≥ 12 | 2100 | 3.87 | > 25000 | -15.1 | 14.3 | 84.2 | 28 | 116 | 69.6 | 17.6 | -31.7 | 52.2 | 87.5 | 100 | 13.4 | 14 | – | – | – |
| COc1ccc(O)c(C(=O)/C=C/c2ccc(OC)c(OC)c2)c1 | – | – | 3.52 | > 50000 | -10.1 | -2.7 | 60 | 0 | 116 | 21.4 | 15.9 | -26.9 | 93.7 | 114 | 15 | -9.5 | 16 | – | – | – |
